The nature of assay [1]: nonspecific flux increase, KCNQ1-free cells – parental CHO cells, counter-screen for KCNQ1 potentiator project (AID 493006;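 active = duplicate-averaged activation above buffer control mean plus 5 SD of those controls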;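 as to activation: fluorescence ratio of max minus min over baseline after K+ and Tl+ depolarization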). The settings on record: parental CHO-K1 cells, FluxOR thallium flux, at 10 µM; active compounds read high. In a few lines: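 Material: untransfected host CHO-K1 cells with FluxOR thallium dye. Timing: overnight 37 °C plating, 90 min RT dye, 20 min compound. Detection: kinetic FluxOR fluorescence, 10 s baseline, 110 s after stimulus. Read-out basis: max-minus-min fluorescence over baseline, percent of buffer-to-R-L3 span. Replicates: duplicate wells per compound, percent values averaged.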
(A counterscreen serves to expose hits that act by an unwanted route or on another target.)

Assay [2] deals with Potassium voltage-gated channel subfamily KQT member 1 (Homo sapiens) (UniProt P51787). Description: enhancement of KCNQ1 channel thallium flux – FluxOR thallium flux, CHO cells, duplicates, confirmation (AID 493007).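 As to outcome: cells depolarized by a potassium plus thallium sulfate stimulus after compound.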 Conditions: KCNQ1 cell line, FluxOR thallium flux fluorescence, at 10 µM; active compounds read high, % of reference activator effect, buffer zero. A digest of the protocol:
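Test system – KCNQ1-expressing CHO cell line · Incubation – FluxOR dye loading 90 min, compound exposure 20 min, room temperature · Detection – FluxOR Tl+ flux fluorescence, 10 s baseline plus 110 s recording · Controls – buffer-only wells as 0% and R-L3 activator as 100%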

The target of assay [3] is Potassium voltage-gated channel subfamily KQT member 2 (Rattus norvegicus) (UniProt O88943). The assay can be described thus: KCNQ2 thallium flux enhancement – KCNQ2-CHO-K1 cells, selectivity assay for KCNQ1 potentiator project (AID 493009;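 active = mean duplicate potentiation above the buffer control mean plus 5 SD of buffer wells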;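 also: assay conditions were tuned for KCNQ1 rather than KCNQ2 modulators; signal is max minus min fluorescence divided by baseline after thallium stimulus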). The settings on record: FluxOR thallium flux fluorescence, at 10 µM; active compounds read high, scaled: buffer 0, activator control 100.
Potassium voltage-gated channel subfamily KQT member 2 (Rattus norvegicus), sequence (O88943 whole entry, looked up): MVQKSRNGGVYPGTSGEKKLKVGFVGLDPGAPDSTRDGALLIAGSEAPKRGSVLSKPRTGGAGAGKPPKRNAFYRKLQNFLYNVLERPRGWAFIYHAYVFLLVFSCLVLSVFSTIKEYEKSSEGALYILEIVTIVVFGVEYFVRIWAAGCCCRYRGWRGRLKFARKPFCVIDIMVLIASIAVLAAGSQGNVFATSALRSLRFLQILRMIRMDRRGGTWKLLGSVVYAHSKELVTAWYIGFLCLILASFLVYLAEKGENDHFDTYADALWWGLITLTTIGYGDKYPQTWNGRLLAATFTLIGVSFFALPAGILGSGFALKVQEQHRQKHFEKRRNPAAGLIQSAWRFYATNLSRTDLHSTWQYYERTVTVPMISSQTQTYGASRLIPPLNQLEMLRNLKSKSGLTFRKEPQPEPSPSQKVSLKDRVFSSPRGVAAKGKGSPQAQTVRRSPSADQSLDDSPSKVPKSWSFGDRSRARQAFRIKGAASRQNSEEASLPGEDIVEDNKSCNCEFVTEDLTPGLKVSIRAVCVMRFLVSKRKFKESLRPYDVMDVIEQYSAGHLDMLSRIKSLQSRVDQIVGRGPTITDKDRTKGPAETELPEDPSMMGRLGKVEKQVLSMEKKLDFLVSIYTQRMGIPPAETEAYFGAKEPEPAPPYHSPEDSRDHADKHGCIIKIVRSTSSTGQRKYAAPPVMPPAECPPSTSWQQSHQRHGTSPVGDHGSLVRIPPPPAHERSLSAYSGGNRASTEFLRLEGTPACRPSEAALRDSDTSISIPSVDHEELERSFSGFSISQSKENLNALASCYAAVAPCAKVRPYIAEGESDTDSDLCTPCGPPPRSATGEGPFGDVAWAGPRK
The target in assay [4] is Potassium voltage-gated channel subfamily KQT member 1 (Homo sapiens) (UniProt P51787). The assay can be described thus: KCNQ1 activators by electrophysiology – IonWorks patch clamp, KCNQ1-CHO cells, orthogonal assay for KCNQ1 potentiator project, confirmation (AID 493184;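 active = current rise at least 3 SD above the untreated control mean in each of two repeat wells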). Conditions: automated patch clamp current, at 10 µM; active compounds read high. In a few lines:
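Read-out: Percent current increase versus pre-compound level | Assay system: CHO cells carrying KCNQ1 | Measured by: Automated perforated-patch electrophysiology | Medium: External bath solution at pH 7.4 | Dosing: One dose, 10 µM final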
On the technique in general: In patch-clamp work, channel activity is measured electrically.

Activity calls are given as the source filed them.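 The calls were made as follows, unless noted: active = potentiation averaged over duplicate wells exceeding buffer-only control mean by more than 3 SD; inactive = the rest.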

Potassium voltage-gated channel subfamily KQT member 1 (Homo sapiens), sequence (P51787 whole entry, looked up): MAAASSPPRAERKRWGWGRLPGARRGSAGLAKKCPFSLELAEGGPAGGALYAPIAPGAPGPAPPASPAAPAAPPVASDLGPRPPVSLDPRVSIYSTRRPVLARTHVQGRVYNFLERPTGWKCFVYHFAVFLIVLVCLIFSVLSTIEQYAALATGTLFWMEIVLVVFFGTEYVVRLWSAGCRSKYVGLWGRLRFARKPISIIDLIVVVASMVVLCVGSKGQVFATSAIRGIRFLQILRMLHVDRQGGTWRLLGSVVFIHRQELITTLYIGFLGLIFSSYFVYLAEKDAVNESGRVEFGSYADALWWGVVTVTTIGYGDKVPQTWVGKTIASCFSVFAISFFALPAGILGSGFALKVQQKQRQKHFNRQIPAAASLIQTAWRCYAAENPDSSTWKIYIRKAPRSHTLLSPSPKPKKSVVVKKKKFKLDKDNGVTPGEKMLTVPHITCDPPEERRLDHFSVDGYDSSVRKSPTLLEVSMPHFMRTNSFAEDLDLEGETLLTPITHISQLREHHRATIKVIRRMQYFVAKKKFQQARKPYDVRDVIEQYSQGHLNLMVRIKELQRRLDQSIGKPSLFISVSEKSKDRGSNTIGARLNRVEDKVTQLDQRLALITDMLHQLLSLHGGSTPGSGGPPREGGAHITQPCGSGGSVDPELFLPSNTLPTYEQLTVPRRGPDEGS

Take `Cc1ccc(-c2cc(C(=O)NCc3ccccn3)c3ccccc3n2)cc1C`: the result in assay [1], in assay [2], in assay [3] and in assay [4] was inactive.
Turning to `O=C1C(C2=C(O)c3ccccc3C2=O)=Nc2ccccc21`, the activation in assay [1] was 225% (active). For the same molecule, the potentiation in assay [2] is 61% (active); in assay [3], 238% (active). Further, the outcome in assay [4] was inactive.
As to `S=c1[nH]c(-c2ccccc2)cs1`, the activation in assay [1] is 380% (active). In addition, the potentiation in assay [2] was 184% (active); in assay [3], 464% (active). Moreover, in assay [4], the outcome was inactive.
With `CC(/C=N/n1c(C2CCCCC2)n[nH]c1=S)=C\c1ccccc1`, the result in assay [1] and in assay [4] was inactive. Also, the potentiation is 270% (active) in assay [2] and 423% (active) in assay [3].
As for `COc1ccc(-c2cnc3c(c2)CCC3(C#N)C#N)cc1`, the outcome in assay [1], in assay [2], in assay [3] and in assay [4] was inactive.
Take `Cc1cc2ccccn2c1C(=S)NC(=O)c1ccccc1`: in assay [1], the activation is 290% (active). The potentiation was 102% (active) in assay [2] and 370% (active) in assay [3]. Moreover, the outcome in assay [4] was inactive.
For `CCn1c(SCC(=O)NC(=O)NCc2ccco2)nc2sc(C)c(C)c2c1=O` the same measures were 184% (active), 40.5% (active), 173% (active) and “inactive”.
For `CCOC(=O)C1=C(O)c2ccccc2C(=O)/C1=C\c1ccc(CC)cc1` the same measures were 177% (active), 114% (active), 156% (active) and “inactive”.
For the molecule `O=C(NC(=S)Nc1nc2ccc(F)cc2s1)c1ccco1`, the activation in assay [1] is 282% (active). Also, the potentiation in assay [2] is 132% (active); in assay [3], 331% (active). In assay [4], the outcome was inactive.
Turning to `Cc1ccccc1-c1nc(-c2ccccn2)no1`, the outcome in assay [1], in assay [2], in assay [3] and in assay [4] was inactive.
Regarding `O=C1N(Cc2ccc(F)cc2)CCN1c1ccc(F)cc1`, the activation in assay [1] was 149% (active). Also, the potentiation was 22% (active) in assay [2] and 144% (active) in assay [3]. Besides, in assay [4], the result was inactive.
On to `CN1C=CC=C/C1=C1\SC(=S)N(C2CCCCC2)C1=O`, for which the result in assay [1], in assay [2], in assay [3] and in assay [4] was inactive.
`CCC1=NN(C(=O)c2ccc(Br)cc2)C(O)(c2ccccc2)C1` (stereo not given): the result in assay [1], in assay [2], in assay [3] and in assay [4] was inactive.
For `COc1cc(Br)cc(C=Nc2cccc(C(F)(F)F)c2)c1O`, the outcome in assay [1], in assay [2], in assay [3] and in assay [4] was inactive.
For `O=c1c(O)c(-c2cccs2)oc2ccccc12`, the activation in assay [1] is 290% (active). Further, the potentiation in assay [2] is 115% (active); in assay [3] it was 289% (active). The outcome in assay [4] was inactive.
On to `CC(C)(C)NC(=O)C(=O)NNC(=O)COc1ccc(Br)cc1`, for which the activation in assay [1] was 227% (active). Also, the potentiation in assay [2] was 53% (active); in assay [3], 215% (active). Also, the outcome in assay [4] was inactive.
For the molecule `CC(C)NC(=O)/C(=C/c1cn(-c2ccccc2)nc1-c1cccc([N+](=O)[O-])c1)NC(=O)c1ccccc1`, the outcome in assay [1], in assay [2], in assay [3] and in assay [4] was inactive.
For `C=CCOc1c(Br)cc(/C=N/Nc2ccc(C(=O)O)cc2)cc1OCC`, the outcome in assay [1], in assay [2], in assay [3] and in assay [4] was inactive.
In the case of `C(=N\NC(=Nc1ccccc1)c1ccccn1)/c1ccccn1`, the result in assay [1], in assay [2], in assay [3] and in assay [4] was inactive.
In the case of `COCCN(CCOC)Cc1cc(=O)oc2cc3c(cc12)CCC3`, in assay [1], the activation is 145% (active). The potentiation in assay [2] is 45.5% (active). For the same molecule, the result in assay [3] and in assay [4] was inactive.
Take `O=C1c2ccccc2NC(c2ccccc2O)N1O` (stereo not given): the activation in assay [1] was 248% (active). For the same molecule, the potentiation in assay [2] was 82% (active); in assay [3], 262% (active). In addition, the outcome in assay [4] was inactive.
`COc1ccc(C(=O)CC(=O)C(=O)Nc2ccccc2Cl)cc1`: the activation in assay [1] is 139% (active). The potentiation in assay [2] was 25% (active). The outcome in assay [3] and in assay [4] was inactive.
With `CCSc1nc(=S)cc(C)[nH]1`, the activation in assay [1] is 340% (active). Besides, the potentiation in assay [2] is 172% (active); in assay [3], 388% (active). The outcome in assay [4] was inactive.
As to `CO/N=C/CC(=O)Nc1ccc(F)cc1F`, the outcome in assay [1], in assay [2], in assay [3] and in assay [4] was inactive.
Take `Cc1ccc(NC(=S)N/N=C2/CCCCc3ccccc32)cc1`: the activation in assay [1] is 274% (active). In addition, the potentiation in assay [2] is 324% (active); in assay [3], 484% (active). In addition, in assay [4], the result was inactive.
Regarding `CN1CCN(C=Nc2nc3ccccc3nc2N2CCCC2)CC1`, the outcome in assay [1], in assay [2], in assay [3] and in assay [4] was inactive.
For the molecule `Nc1ccccc1OCCOCCOc1ccccc1N`, the result in assay [1], in assay [2], in assay [3] and in assay [4] was inactive.
In the case of `Cc1cccc(C(=O)Nc2ccccc2C(=O)NCc2cccnc2)c1`, the outcome in assay [1], in assay [2], in assay [3] and in assay [4] was inactive.
In the case of `CCC(O)C1CCN(Cc2cn(Cc3ccccc3)nc2-c2cc3ccccc3o2)CC1` (stereo not given), in assay [1], the activation was 170% (active). The potentiation in assay [2] is 75% (active); in assay [3], 230% (active). The result in assay [4] was inactive.
The like results for `COc1cc(S(=O)(=O)Nc2cccnc2)ccc1Cl` were, in that order, 200% (active), 64% (active), 212% (active) and “inactive”.

Source of the values: PubChem BioAssay.
